Measured values taken from ChEMBL document CHEMBL2331520, “Synthesis, surface tension properties and antibacterial activities of amphiphilic D-galactopyranose derivatives” (Eur J Med Chem, 2013).
Values after ≈ are worked out from the molar mass of the structure shown.

Columns and labels:
[1] = system: Dickeya chrysanthemi; test: Antibacterial activity against Erwinia chrysanthemi EC3937 assessed as growth inhibition at 30 degC after 24 hrs by liquid broth dilution method; assay type: functional; details: EC3937, 24 h
Procedure, shortened: (§1)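 Strains kept at -80 °C in LB broth with 20% glycerol and grown from 1% (v/v) stock in nutritive broth (yeast extract 1 g/L, meat extract 2 g/L, peptone 5 g/L, NaCl 5 g/L) at 30 °C. Overnight culture adjusted to 0.5 McFarland (~1.5 × 10⁸ cfu/mL). Compound stock 1 g/L in DMSO, serially diluted in broth 1:2 to 1:512, mixed 1:1 with inoculum. Incubation 24 h, 150 rpm, 30 °C. OD600 read; MIC = lowest concentration with no OD increase in all replicates versus negative control.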

[2] = system: Staphylococcus aureus; test: Antibacterial activity against Staphylococcus aureus subsp aureus CIP 53.154 assessed as growth inhibition at 30 degC after 24 hrs by liquid broth dilution method; assay type: functional; details: CIP 53.154, 24 h; procedure, shortened: as §1
[3] = system: Enterobacter cloacae; test: Antibacterial activity against Enterobacter cloacae ATCC 13047 assessed as growth inhibition at 30 degC after 24 hrs by liquid broth dilution method; assay type: functional; details: ATCC 13047, 24 h; procedure, shortened: as §1
[4] = system: Citrobacter freundii; test: Antibacterial activity against Citrobacter freundii ATCC 6750 assessed as growth inhibition at 30 degC after 24 hrs by liquid broth dilution method; assay type: functional; details: ATCC 6750, 24 h; procedure, shortened: as §1
[5] = system: Mycolicibacterium smegmatis; test: Antibacterial activity against Mycobacterium smegmatis CIP 73.26 assessed as growth inhibition at 37 degC after 24 hrs by liquid broth dilution method; assay type: functional; details: CIP 73.26, 24 h
Procedure, shortened: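 Inoculum at 0.5 McFarland (~1.5 × 10⁸ cfu/mL). DMSO stock (1 g/L) serially diluted in the same medium 1:2 to 1:512. Shaken 24 h at 150 rpm, 37 °C. MIC = lowest concentration with no OD600 rise in any replicate versus negative control.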

[6] = system: Escherichia coli; test: Antibacterial activity against Escherichia coli ATCC 10536 assessed as growth inhibition at 30 degC after 24 hrs by liquid broth dilution method; assay type: functional; details: ATCC 10536, 24 h; procedure, shortened: as §1
[7] = system: Micrococcus luteus; test: Antibacterial activity against Micrococcus luteus CIP 53.45 assessed as growth inhibition at 30 degC after 24 hrs by liquid broth dilution method; assay type: functional; details: CIP 53.45, 24 h; procedure, shortened: as §1
[8] = system: Geobacillus stearothermophilus; test: Antibacterial activity against Bacillus stearothermophilus ATTC 12980 assessed as growth inhibition at 30 degC after 24 hrs by liquid broth dilution method; assay type: functional; details: ATTC 12980, 24 h; procedure, shortened: as §1
[9] = system: Pseudomonas aeruginosa; test: Antibacterial activity against Pseudomonas aeruginosa CIP A22 assessed as growth inhibition at 30 degC after 24 hrs by liquid broth dilution method; assay type: functional; details: CIP A22, 24 h; procedure, shortened: as §1
[10] = system: Sinorhizobium meliloti; test: Antibacterial activity against Sinorhizobium meliloti Rm1021 assessed as growth inhibition at 30 degC after 24 hrs by liquid broth dilution method; assay type: functional; details: Rm1021, 24 h; procedure, shortened: as §1
[11] = Gamma critical micelle concentration of the compound by wilhelmy method; assay type: physicochemical
Procedure, shortened: (§2)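 Wilhelmy plate method at 293 K. Concentrated solution added stepwise from a syringe into ultrapure water, stirred gently 30 s after each addition, then equilibrium surface tension read. Each value is the mean of at least three measurements (SD within ±1.5% of mean). Transducer precision 0.1 mN/m; platinum plate flame-cleaned. Surface tension plotted against molar concentration to give CMC and γCMC.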

[12] = Critical micelle concentration of the compound by wilhelmy method; assay type: physicochemical; procedure, shortened: as §2

Row | Structure (SMILES) | MIC [1] [µg/mL] | MIC [2] [µg/mL] | MIC [3] [µg/mL] | MIC [4] [µg/mL] | MIC [5] [µg/mL] | MIC [6] [µg/mL] | MIC [7] [µg/mL] | MIC [8] [µg/mL] | MIC [9] [µg/mL] | MIC [10] [µg/mL] | gammaCMC [11] | CMC [12]
1 | CCCCCCCCOC[C@H]1O[C@@H]2OC(C)(C)O[C@@H]2[C@H]2OC(C)(C)O[C@H]21 | ≥ 250 | ≥ 250 | ≥ 250 | ≥ 250 | ≥ 250 | ≥ 250 | ≥ 250 | ≥ 250 | ≥ 250 | ≥ 250 | – | –
2 | CCCCCCCCCCCCOC[C@H]1O[C@@H]2OC(C)(C)O[C@@H]2[C@H]2OC(C)(C)O[C@H]21 | ≥ 250 | ≥ 250 | ≥ 250 | ≥ 250 | ≥ 250 | ≥ 250 | ≥ 250 | ≥ 250 | ≥ 250 | ≥ 250 | – | –
3 | CCCCCCCCOC[C@H]1O[C@H](O)[C@H](O)[C@@H](O)[C@H]1O | ≥ 250 | ≥ 250 | ≥ 250 | ≥ 250 | ≥ 250 | ≥ 250 | ≥ 250 | ≥ 250 | ≥ 250 | ≥ 250 | 28 mN/meter | 12 mmol/L
4 | CCCCCCCCCCCCOC[C@H]1O[C@H](O)[C@H](O)[C@@H](O)[C@H]1O | ≥ 250 | ≥ 250 | ≥ 250 | ≥ 250 | ≥ 250 | ≥ 250 | ≥ 250 | ≥ 250 | ≥ 250 | ≥ 250 | Not Active | Not Active
5 | CCCCCCCCOCCCCOC[C@H]1O[C@@H]2OC(C)(C)O[C@@H]2[C@H]2OC(C)(C)O[C@H]21 | 62.5 (≈ 141 µM) | 125 (≈ 281 µM) | 62.5 (≈ 141 µM) | 62.5 (≈ 141 µM) | 62.5 (≈ 141 µM) | 62.5 (≈ 141 µM) | 62.5 (≈ 141 µM) | 62.5 (≈ 141 µM) | 62.5 (≈ 141 µM) | 62.5 (≈ 141 µM) | – | –
6 | CCCCCCCCOCC#CCOC[C@H]1O[C@@H]2OC(C)(C)O[C@@H]2[C@H]2OC(C)(C)O[C@H]21 | 62.5 (≈ 142 µM) | 125 (≈ 284 µM) | 62.5 (≈ 142 µM) | 62.5 (≈ 142 µM) | 62.5 (≈ 142 µM) | 62.5 (≈ 142 µM) | 62.5 (≈ 142 µM) | 62.5 (≈ 142 µM) | 62.5 (≈ 142 µM) | 62.5 (≈ 142 µM) | – | –
7 | CCCCCCCCOc1ccc(OC[C@H]2O[C@@H]3OC(C)(C)O[C@@H]3[C@H]3OC(C)(C)O[C@H]32)cc1 | 62.5 (≈ 135 µM) | 125 (≈ 269 µM) | 62.5 (≈ 135 µM) | 125 (≈ 269 µM) | 62.5 (≈ 135 µM) | 62.5 (≈ 135 µM) | 62.5 (≈ 135 µM) | 62.5 (≈ 135 µM) | 125 (≈ 269 µM) | 62.5 (≈ 135 µM) | – | –
8 | CCCCCCCCCCCCOCCCCOC[C@H]1O[C@@H]2OC(C)(C)O[C@@H]2[C@H]2OC(C)(C)O[C@H]21 | 62.5 (≈ 125 µM) | 125 (≈ 250 µM) | 62.5 (≈ 125 µM) | 62.5 (≈ 125 µM) | 31.2 (≈ 62.4 µM) | 62.5 (≈ 125 µM) | 15.6 (≈ 31.2 µM) | 31.2 (≈ 62.4 µM) | 62.5 (≈ 125 µM) | 62.5 (≈ 125 µM) | – | –
9 | CCCCCCCCCCCCOCC#CCOC[C@H]1O[C@@H]2OC(C)(C)O[C@@H]2[C@H]2OC(C)(C)O[C@H]21 | 62.5 (≈ 126 µM) | 125 (≈ 252 µM) | 62.5 (≈ 126 µM) | 62.5 (≈ 126 µM) | 62.5 (≈ 126 µM) | 62.5 (≈ 126 µM) | – | 15.6 (≈ 31.4 µM) | 62.5 (≈ 126 µM) | 62.5 (≈ 126 µM) | – | –
10 | CCCCCCCCCCCCOc1ccc(OC[C@H]2O[C@@H]3OC(C)(C)O[C@@H]3[C@H]3OC(C)(C)O[C@H]32)cc1 | 62.5 (≈ 120 µM) | 125 (≈ 240 µM) | 62.5 (≈ 120 µM) | 62.5 (≈ 120 µM) | 62.5 (≈ 120 µM) | 62.5 (≈ 120 µM) | 31.2 (≈ 60 µM) | 62.5 (≈ 120 µM) | 125 (≈ 240 µM) | 62.5 (≈ 120 µM) | – | –
11 | CCCCCCCCOCCCCOC[C@H]1O[C@H](O)[C@H](O)[C@@H](O)[C@H]1O | 62.5 (≈ 171 µM) | 125 (≈ 343 µM) | 62.5 (≈ 171 µM) | 125 (≈ 343 µM) | 62.5 (≈ 171 µM) | 62.5 (≈ 171 µM) | 62.5 (≈ 171 µM) | 62.5 (≈ 171 µM) | 62.5 (≈ 171 µM) | 62.5 (≈ 171 µM) | 30 mN/meter | 0.3 mmol/L
12 | CCCCCCCCOCC#CCOC[C@H]1O[C@H](O)[C@H](O)[C@@H](O)[C@H]1O | 62.5 (≈ 173 µM) | 125 (≈ 347 µM) | 62.5 (≈ 173 µM) | 125 (≈ 347 µM) | 62.5 (≈ 173 µM) | 62.5 (≈ 173 µM) | 62.5 (≈ 173 µM) | 62.5 (≈ 173 µM) | 125 (≈ 347 µM) | 62.5 (≈ 173 µM) | 30 mN/meter | 0.06 mmol/L
13 | CCCCCCCCOc1ccc(OC[C@H]2O[C@H](O)[C@H](O)[C@@H](O)[C@H]2O)cc1 | 62.5 (≈ 163 µM) | 125 (≈ 325 µM) | 62.5 (≈ 163 µM) | 125 (≈ 325 µM) | 62.5 (≈ 163 µM) | 62.5 (≈ 163 µM) | 62.5 (≈ 163 µM) | 62.5 (≈ 163 µM) | 125 (≈ 325 µM) | 62.5 (≈ 163 µM) | Not Active | Not Active
14 | CCCCCCCCCCCCOCCCCOC[C@H]1O[C@H](O)[C@H](O)[C@@H](O)[C@H]1O | 62.5 (≈ 149 µM) | 125 (≈ 297 µM) | 62.5 (≈ 149 µM) | 62.5 (≈ 149 µM) | 62.5 (≈ 149 µM) | 62.5 (≈ 149 µM) | 15.6 (≈ 37.1 µM) | 31.2 (≈ 74.3 µM) | 62.5 (≈ 149 µM) | 62.5 (≈ 149 µM) | 48 mN/meter | 0.023 mmol/L
15 | CCCCCCCCCCCCOCC#CCOC[C@H]1O[C@H](O)[C@H](O)[C@@H](O)[C@H]1O | 62.5 (≈ 150 µM) | 62.5 (≈ 150 µM) | 62.5 (≈ 150 µM) | 62.5 (≈ 150 µM) | 62.5 (≈ 150 µM) | 62.5 (≈ 150 µM) | 3.91 (≈ 9.39 µM) | 7.81 (≈ 18.7 µM) | 62.5 (≈ 150 µM) | 31.2 (≈ 75 µM) | 35 mN/meter | 0.032 mmol/L
16 | CCCCCCCCCCCCOc1ccc(OC[C@H]2O[C@H](O)[C@H](O)[C@@H](O)[C@H]2O)cc1 | 62.5 (≈ 142 µM) | 125 (≈ 284 µM) | 62.5 (≈ 142 µM) | 125 (≈ 284 µM) | 62.5 (≈ 142 µM) | 62.5 (≈ 142 µM) | 62.5 (≈ 142 µM) | 62.5 (≈ 142 µM) | 62.5 (≈ 142 µM) | 62.5 (≈ 142 µM) | 54 mN/meter | 3.1 mmol/L
17 | O=C(N[C@H](CO)[C@H](O)c1ccc([N+](=O)[O-])cc1)C(Cl)Cl [CHLORAMPHENICOL] | 0.98 (≈ 3.03 µM) | < 0.98 | < 0.98 | 7.8 (≈ 24.1 µM) | 1.95 (≈ 6.03 µM) | < 0.98 | < 0.98 | 3.9 (≈ 12.1 µM) | 1.95 (≈ 6.03 µM) | < 0.98 | – | –
